Most compounds without a hit are left out; they make up all but 9.6% or so of the library.
BaF3 tox – parental Ba/F3 cell viability inhibition, counter-screen for JAK2V617F inhibitor project, murine pro-B, CellTiter-Glo luminescence; CellTiter-Glo ATP luminescence; inhibition, % at 5.6 µM; 220,000 tested, 1.1% active; AID 1486, 2009;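 active = inhibition above a per-campaign cutoff, the mean inhibition of all tested compounds plus 3 SD, cut at about 27% in these data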
Ba/F3 V617F tox – reduced viability of JAK2V617F-dependent Ba/F3 cells, primary screen, JAK2V617F inhibitor project, cell-based, Ba/F3 EpoR-JAK2V617F, luminescence; ATP luminescence; inhibition, % at 5.6 µM; 220,000 tested, 1.1% active; AID 1446, 2008;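 active = inhibition above the campaign mean plus 3 SD over all tested compounds, cut at about 24% in these data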;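 also: cytokine-independent growth of Ba/F3 cells driven by EpoR plus mutant JAK2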
bCat nuc transl – modulators of beta-catenin nuclear translocation, primary screen, imaging, HeLa cells, immunofluorescence, high-content; 190,000 tested, 0.3% active; nuclear translocation activity, % at 5 µM; AID 1665, 2009;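 active = nuclear translocation activity above 50% at 5 µM, with a well cell count of 50 or more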;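 also: per-cell ratio of nuclear to cytoplasmic median beta-catenin stain intensity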
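Assay system: human HeLa cells, native beta-catenin; doses: 5 µM primary, 0.02–20 µM confirmation; incubation: compound treatment 24 h, 37°C, 5% CO2; technique: fluorescence imaging of beta-catenin antibody stain plus DAPI; measure: % activation, nuclear-to-cytoplasmic median beta-catenin signal ratio per cell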
L major viab – Leishmania major promastigote growth inhibition, primary screen | Leishmania major promastigotes, resazurin fluorescence viability | inhibition, % at 10 µM | 200,000 tested, 9% active | AID 1063, 2008; in the data active = inhibition above about 50%;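 also: promastigotes grown with compound for 44 hours at 28 °C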
APP 5UTR inh – inhibitors of APP translation via 5'UTR reporter, primary screen, APP 5'UTR luciferase, SH-SY5Y cells; SH-SY5Y APP 5'UTR-luciferase reporter, luminescence; AID 1285, 2008; 190,000 tested, 0.82% active; inhibition, % at 2 µM;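 active = inhibition above a set limit, derived from the sample mean plus 3 SD, cut at about 45% in these data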
MT stabilize HCS – microtubule stabilizers in HeLa cells, primary screen, imaging, high-content imaging. HeLa tubulin immunostaining HCS, 24 h; share of cells brighter than vehicle mean+2SD. % tubulin-high responders, % at 10 µM. 200,000 tested, 0.83% active;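 active = plate Z-score above 3 for both tubulin-high and condensed-nucleus cell shares, with cell loss under 80%, at 10 µM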;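 also: anti alpha tubulin signal scored within the nucleus-defined area of each cell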
Numbers stand for hits; n = inactive; x = no result given.

SMILES | BaF3 tox | Ba/F3 V617F tox | bCat nuc transl | L major viab | APP 5UTR inh | MT stabilize HCS
N#CC1=C(N)N(c2ccccc2)C2=C(C(=O)CCC2)C1c1ccsc1 (centres undefined) | n | n | x | 55 | n | n
Oc1ccccc1N=Nc1nc(-c2ccccc2)c(-c2ccccc2)[nH]1 | 97.1 | 97.8 | n | 100.0 | 88.0 | n
CCOc1cc(/C=N/O)ccc1OCc1ccc(C)cc1 | n | n | n | 61 | n | n
COc1ccccc1/C=C/C1(C(=O)NC2CCCC2)CC(=O)N1c1ccccc1 (centres undefined) | n | n | n | x | x | x
CC(C)(C)NC(=O)CN(Cc1ccc(F)cc1)C(=O)Cn1nnc(-c2ccc(F)cc2)n1 | n | n | n | n | n | n
CCCCCCC(=O)c1c(C)[nH]c(C(=O)OCC)c1C | 41.1 | n | n | n | n | n
COc1ccc(NC(=S)N2CCCC(c3nc4ccc(C)cc4[nH]3)C2)c(OC)c1 (centres undefined) | n | n | n | 100 | n | n
Cc1cc(NCCCn2ccnc2)n2ncc(-c3ccc(Cl)cc3)c2n1 | n | n | x | 100 | n | n
O=C1N=C2N(CCN3CCCCC3)c3ccccc3N2/C1=C\c1ccc([N+](=O)[O-])o1 | n | n | n | 100 | 96 | n
COc1ccc(NC(=O)CCN2CCN(S(=O)(=O)c3cc(Cl)ccc3OC)CC2)cc1 | n | n | n | 82 | n | n
O=C(COc1ccc(Br)cc1)N/N=C1/SCC(=O)N1Cc1ccco1 | n | n | n | n | n | n
C/C(=N/NC(=O)c1cccs1)c1c(C)[nH]n(-c2nc3ccccc3s2)c1=O | 49 | 48 | n | n | n | n
CN(C(=O)COC(=O)c1ccccc1C(=O)N1CCN(c2ccccc2)CC1)c1ccccc1 | n | n | n | n | n | n
Cc1oc2c(CN3CCCC3)c(O)ccc2c(=O)c1-c1ccc(Cl)cc1 | n | n | n | 96.8 | n | n
O=C(NCC(c1cccnc1)N1CCOCC1)c1cccc(Cl)c1 (centres undefined) | n | n | n | n | n | n
O=S(=O)(c1ccc(Cl)cc1)N1CCCC1c1nc(-c2ccc(Cl)cc2)no1 (centres undefined) | n | n | n | n | n | n
CCOc1ccc(CCNC(=O)CCn2cccc2)cc1OCC | n | n | n | n | n | n
Cc1cccc(Nc2nnc(SCC(=O)Nc3cccnc3Cl)s2)c1 | n | n | x | 62.0 | n | n
CC(C)C(=O)c1cn(CC(=O)N2CCCc3ccccc32)c2ccccc12 | n | n | x | n | n | n
CN1CCC(CO)(Cc2ccccc2)CC1 | n | n | n | n | n | n
CCOC(=O)N1CCC(N2CCN(Cc3ccccc3)C(CCO)C2)CC1 (centres undefined) | n | n | n | 50 | n | n
Cc1cc(NC(=O)COC(=O)c2ccc(S(=O)(=O)N3CCCc4ccccc43)cc2)no1 | 49 | 63 | 70 | n | 92 | 35
CCOc1ccc(/C=N/NC(=O)c2cc(-c3ccco3)nc3ccccc23)cc1 | n | n | x | n | n | n
CC1CC(C)(C)N2C(=O)C3(Nc4ccccc4S3)c3cccc1c32 (centres undefined) | n | n | x | n | n | n
COCCCNC(=O)/C(C#N)=C/c1cccc(NC(=O)c2ccccc2Cl)c1 | n | n | n | 75 | n | n
SMILES | BaF3 tox | Ba/F3 V617F tox | bCat nuc transl | L major viab | APP 5UTR inh | MT stabilize HCS
NC(=O)c1c(NC(=O)CSc2nnc(-c3ccco3)n2-c2ccccc2)sc2c1CCC2 | n | n | n | n | n | 23.4
COc1cc(-c2cc(C(=O)NN3CCN(C)CC3)c3ccccc3n2)cc(OC)c1OC | n | n | x | 91 | n | n
CCOC(=O)C1CCN(C(c2cccc(OC)c2)c2sc3nc(C)nn3c2O)CC1 (centres undefined) | n | n | n | n | n | n
COc1cccc(C2CCCCN(C)C2=O)c1 (centres undefined) | n | n | n | x | x | x
Cc1ccc(-n2c3c(c(=O)[nH]c2=O)C(NS(=O)(=O)c2ccc(Cl)cc2)(C(F)(F)F)C(=O)N3)cc1 (centres undefined) | n | n | n | n | n | n
COc1ccccc1-c1c(C)oc2cc(OCC(=O)OCc3ccccc3)ccc2c1=O | n | n | n | 87 | n | n
C=CCOc1ccc(C(=O)N(Cc2ccc(N(C)C)cc2)C2CCS(=O)(=O)C2)cc1 (centres undefined) | n | n | n | n | n | n
O=C(N/N=C/C(Br)=C/c1ccccc1)c1n[nH]c2c1CCC2 | 92 | 92 | 161 | 98 | x | n
O=[N+]([O-])c1ccc(COc2ccc(Br)cc2CN2CCOCC2)cc1 | 90 | n | n | n | n | n
O=C(NC1CCS(=O)(=O)C1)C1CCCN(S(=O)(=O)c2ccc(Cl)cc2)C1 (centres undefined) | n | n | n | n | n | n
COc1ccc(CCN=C(N)Nc2nc(C)cc(C)n2)cc1 | n | n | n | 95 | n | n
CC(C)C1Oc2cc3oc(=O)ccc3cc2C1=O (centres undefined) | n | n | n | n | n | n
CC(C)(C)NC(=O)COc1ccc(CNCCc2ccccc2)cc1 | n | n | n | 86.7 | n | n
Cc1cccc(-c2cc3nc4c(c(N5CCC6(CC5)OCCO6)n3n2)CCCC4)c1 | n | n | x | 65 | n | n
COCc1nnc(NC(=O)c2ccc(S(=O)(=O)N3CCCc4ccccc43)cc2)o1 | n | n | n | n | n | n
CC(Cn1nnc2ccccc21)C(=O)O (centres undefined) | n | n | n | n | n | n
CCCc1nnc(NC(=O)CCC(=O)NCc2ccc(OC)cc2)s1 | n | n | n | x | x | x
COc1cccc(/C=N/Nc2nccnc2Cl)c1O | 94 | 95 | n | 100 | 51 | n
CCOCCCNC(=S)N1CCN(Cc2ccc3c(c2)OCO3)CC1 | n | n | n | 74 | n | n
CCOC(=O)C1=C(C)N=c2s/c(=C\c3ccncc3)c(=O)n2C1c1ccc2c(c1)OCO2 (centres undefined) | n | n | n | 99 | n | n
COc1ccc(-n2c(COc3ccc(C)cc3)nnc2SCc2ccc(C#N)cc2)cc1 | n | n | n | 68 | n | n
COc1ccc(CC(=O)N2CCN=C2SCc2ccc([N+](=O)[O-])cc2)cc1 | n | n | n | 76 | n | n
COc1cccc(C2C([N+](=O)[O-])=C(N)Oc3cc(C)oc(=O)c32)c1 (centres undefined) | n | n | n | x | x | x
CCOc1cc(CNCCO)cc(Br)c1OCc1ccc(Cl)cc1 | n | n | x | 101 | n | n
COC(=O)c1scc(C)c1N/N=C(\C)c1cc(F)c(Cl)cc1F | n | n | x | n | n | n
Cc1cccc2cc(C#N)c(SCCN3CCCCC3)nc12 | n | n | x | 100 | n | n
NC(=O)c1coc(-c2ccccc2)n1 | n | n | n | n | n | n
